Measurements from ChEMBL document CHEMBL1158632, “Design, synthesis, and antibacterial activity of 2,5-dihydropyrrole formyl hydroxyamino derivatives as novel peptide deformylase inhibitors” (2010).
≈ marks a conversion by molar mass, not a printed value.

Assays:
Format in all cases: functional
Escherichia coli [1] = experiment: Antibacterial activity against Escherichia coli ATCC 35218 by microbroth dilution technique
Summary of the method: (§1)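 Read-out was the minimum inhibitory concentration (MIC), found by broth microdilution.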

Staphylococcus aureus [2] = experiment: Antibacterial activity against methicillin-resistant Staphylococcus aureus ATCC 43300 by microbroth dilution technique
Staphylococcus aureus [3] = experiment: Antibacterial activity against Staphylococcus aureus ATCC 25923 by microbroth dilution technique; summary of the method: as §1
Escherichia coli [4] = experiment: Antibacterial activity against Escherichia coli ATCC 25922 by microbroth dilution technique; summary of the method: as §1
[5] = test system: Staphylococcus epidermidis; experiment: Antibacterial activity against Staphylococcus epidermidis ATCC 12228 by microbroth dilution technique; summary of the method: as §1
Staphylococcus aureus [6] = experiment: Antibacterial activity against methicillin-susceptible Staphylococcus aureus ATCC 29213 by microbroth dilution technique; summary of the method: as §1

Row | SMILES | MIC (Escherichia coli [1]) [µg/mL] | MIC (Staphylococcus aureus [2]) [µg/mL] | MIC (Staphylococcus aureus [3]) [µg/mL] | MIC (Escherichia coli [4]) [µg/mL] | MIC [5] [µg/mL] | MIC (Staphylococcus aureus [6]) [µg/mL]
1 | O=C(O)c1cn(C2CC2)c2cc(N3CCNCC3)c(F)cc2c1=O [CIPROFLOXACIN] | < 0.0312 | 1 (≈ 3.02 µM) | 0.5 (≈ 1.51 µM) | < 0.0312 | 0.25 (≈ 0.754 µM) | 0.5 (≈ 1.51 µM)
2 | CCCC[C@H](CN(O)C=O)C(=O)N1CC=C[C@H]1C(=O)Nc1ccc([N+](=O)[O-])cc1 | 32 (≈ 79.1 µM) | 0.5 (≈ 1.24 µM) | 0.5 (≈ 1.24 µM) | > 64 | 0.5 (≈ 1.24 µM) | 2 (≈ 4.95 µM)
3 | CCCC[C@H](CN(O)C=O)C(=O)N1CC=C[C@H]1C(=O)N[C@@H](C)c1ccccc1 | > 64 | 8 (≈ 20.6 µM) | 4 (≈ 10.3 µM) | > 64 | 8 (≈ 20.6 µM) | 16 (≈ 41.3 µM)
4 | CCCC[C@H](CN(O)C=O)C(=O)N1CC=C[C@H]1C(=O)Nc1ccccc1 | 64 (≈ 178 µM) | 1 (≈ 2.78 µM) | 4 (≈ 11.1 µM) | > 64 | 2 (≈ 5.56 µM) | 8 (≈ 22.3 µM)
5 | CCCC[C@H](CN(O)C=O)C(=O)N1CC=C[C@H]1C(=O)Nc1ccc(F)cc1 | 64 (≈ 170 µM) | 1 (≈ 2.65 µM) | 2 (≈ 5.3 µM) | > 64 | 4 (≈ 10.6 µM) | 2 (≈ 5.3 µM)
6 | CCCC[C@H](CN(O)C=O)C(=O)N1CCC[C@H]1C(=O)Nc1ccc(F)c[n+]1[O-] | 64 (≈ 161 µM) | 0.5 (≈ 1.26 µM) | 0.25 (≈ 0.631 µM) | 64 (≈ 161 µM) | 0.5 (≈ 1.26 µM) | 1 (≈ 2.52 µM)
7 | CCCC[C@H](CN(O)C=O)C(=O)N1CC=C[C@H]1C(=O)Nc1ccc(OC)cc1 | > 64 | 1 (≈ 2.57 µM) | 0.5 (≈ 1.28 µM) | > 64 | 2 (≈ 5.14 µM) | 2 (≈ 5.14 µM)
8 | CCCC[C@H](CN(O)C=O)C(=O)N1CC=C[C@H]1C(=O)Nc1ccccc1Cl | 64 (≈ 162 µM) | 0.25 (≈ 0.635 µM) | 0.5 (≈ 1.27 µM) | > 64 | 1 (≈ 2.54 µM) | 2 (≈ 5.08 µM)
9 | CN[C@H](CC(C)C)C(=O)N[C@H]1C(=O)N[C@@H](CC(N)=O)C(=O)N[C@H]2C(=O)N[C@H]3C(=O)N[C@H](C(=O)N[C@H](C(=O)O)c4cc(O)cc(O)c4-c4cc3ccc4O)[C@H](O)c3ccc(c(Cl)c3)Oc3cc2cc(c3O[C@@H]2O[C@H](CO)[C@@H](O)[C@H](O)[C@H]2O[C@H]2C[C@](C)(N)[C@H](O)[C@H](C)O2)Oc2ccc(cc2Cl)[C@H]1O [VANCOMYCIN] | > 64 |  |  | > 64 |  | 
10 | CC1(C)S[C@@H]2[C@H](NC(=O)Cc3ccccc3)C(=O)N2[C@H]1C(=O)O [PENICILLIN G] | > 64 | 64 (≈ 191 µM) | 0.0625 (≈ 0.187 µM) | > 64 | 2 (≈ 5.98 µM) | 1 (≈ 2.99 µM)
11 | CCCC[C@H](CN(O)C=O)C(=O)N1CC=C[C@H]1C(=O)N[C@H](C)c1ccccc1 | > 64 | 2 (≈ 5.16 µM) | 4 (≈ 10.3 µM) | > 64 | 4 (≈ 10.3 µM) | 16 (≈ 41.3 µM)
12 | CCCC[C@H](CN(O)C=O)C(=O)N1CC=C[C@H]1C(=O)Nc1ccc(Br)cc1 | > 64 | 0.5 (≈ 1.14 µM) | 4 (≈ 9.13 µM) | > 64 | 2 (≈ 4.56 µM) | 1 (≈ 2.28 µM)
13 | CCCC[C@H](CN(O)C=O)C(=O)N1CC=C[C@H]1C(=O)Nc1ccc(F)c[n+]1[O-] | 64 (≈ 162 µM) | 0.5 (≈ 1.27 µM) | 0.5 (≈ 1.27 µM) | > 64 | 1 (≈ 2.54 µM) | 1 (≈ 2.54 µM)
14 | CCCC[C@H](CN(O)C=O)C(=O)N1CC=C[C@H]1C(=O)NC1CC1 | 32 (≈ 99 µM) | 2 (≈ 6.18 µM) | 64 (≈ 198 µM) | 64 (≈ 198 µM) | 4 (≈ 12.4 µM) | 32 (≈ 99 µM)
15 | CCCC[C@H](CN(O)C=O)C(=O)N1CC=C[C@H]1C(=O)Nc1ccccc1Br | > 64 | 1 (≈ 2.28 µM) | 32 (≈ 73 µM) | > 64 | 8 (≈ 18.3 µM) | 4 (≈ 9.13 µM)
16 | CCCC[C@H](CN(O)C=O)C(=O)N1CC=C[C@H]1C(=O)Nc1ncc(C)s1 | 16 (≈ 42.1 µM) | 0.125 (≈ 0.329 µM) | 0.0625 (≈ 0.164 µM) | 32 (≈ 84.1 µM) | 0.25 (≈ 0.657 µM) | 0.25 (≈ 0.657 µM)
17 | CC(=O)NC[C@H]1CN(c2ccc(N3CCOCC3)c(F)c2)C(=O)O1 [LINEZOLID] | > 64 |  |  | > 64 | 0.5 (≈ 1.48 µM) | 
18 | CCCC[C@H](CN(O)C=O)C(=O)N1CC=C[C@H]1C(=O)Nc1nnc(C(F)(F)F)s1 | > 64 | 8 (≈ 18.4 µM) | 32 (≈ 73.5 µM) | > 64 | 16 (≈ 36.7 µM) | 16 (≈ 36.7 µM)
19 | CCCC[C@H](CN(O)C=O)C(=O)N1CC=C[C@H]1C(=O)N1CCOCC1 | > 64 | 32 (≈ 90.5 µM) | > 64 | > 64 | > 64 | > 64
20 | CCCC[C@H](CN(O)C=O)C(=O)N1CC=C[C@H]1C(=O)Nc1ccc(F)cn1 | 64 (≈ 169 µM) | 0.25 (≈ 0.661 µM) | 0.5 (≈ 1.32 µM) | > 64 | 0.5 (≈ 1.32 µM) | 1 (≈ 2.64 µM)
21 | CCCC[C@H](CN(O)C=O)C(=O)N1CC=C[C@H]1C(=O)Nc1ccccn1 | 32 (≈ 88.8 µM) | 0.125 (≈ 0.347 µM) | 0.125 (≈ 0.347 µM) | > 64 | 0.5 (≈ 1.39 µM) | 1 (≈ 2.77 µM)
22 | CCCC[C@H](CN(O)C=O)C(=O)N1CC=C[C@H]1C(=O)Nc1ccc(Cl)cc1 | > 64 | 1 (≈ 2.54 µM) | 8 (≈ 20.3 µM) | > 64 | 4 (≈ 10.2 µM) | 2 (≈ 5.08 µM)
23 | CCCC[C@H](CN(O)C=O)C(=O)N1CC=C[C@H]1C(=O)Nc1cccc(Br)c1 | 16 (≈ 36.5 µM) | 0.125 (≈ 0.285 µM) | 8 (≈ 18.3 µM) | 64 (≈ 146 µM) | 1 (≈ 2.28 µM) | 1 (≈ 2.28 µM)
